Results taken from ChEMBL document CHEMBL2069190, “Identification of new γ-hydroxybutenolides that preferentially inhibit the activity of mPGES-1” (Bioorg Med Chem, 2012).
One block for each compound: values may come before it. Active and inactive are the calls of the source. The calls are words filed in the database; no cut-off is given here.

How the values were obtained:
[1] = tested on: A549; test: Antiinflammatory activity in human A549 cells assessed as inhibition of IL-1beta-induced mPGES1 expression at 10 uM treated 30 mins prior to IL-1beta challenge measured after 48 hrs by Western blot analysis relative to control; assay type: functional, cell-based
In short: (§1)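 A549 cells (DMEM high glucose, 10% heat-inactivated FCS, penicillin/streptomycin, 37 °C, 5% CO2) pre-incubated 30 min with compound or vehicle (DMSO, 0.3%), then IL-1b (2 ng/mL) added. After 48 h, cells lysed; mPGES-1 protein analysed by Western blot with b-actin as loading control. Bands semi-quantified by densitometry as % of uninhibited DMSO control, mean SD, n = 3.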

[2] = molecular target: T1, Prostaglandin E synthase (Homo sapiens, UniProt O14684); test: Inhibition of mPGES-1-mediated PGE2 formation in IL-1beta-stimulated human A549 cells preincubated for 10 mins measured after 1 min by RP-HPLC analysis; assay type: cell-based
T1 sequence (O14684 whole entry): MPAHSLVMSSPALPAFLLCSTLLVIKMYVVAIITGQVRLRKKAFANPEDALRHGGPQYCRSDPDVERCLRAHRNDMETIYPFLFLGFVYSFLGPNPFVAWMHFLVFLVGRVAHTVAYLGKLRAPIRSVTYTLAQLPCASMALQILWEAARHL
In short: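 Microsomes from A549 cells treated 48 h with 1 ng/mL IL-1b, isolated by sonication and differential centrifugation (10,000×g 10 min, 174,000×g 1 h, 4 °C). Diluted in 0.1 M potassium phosphate pH 7.4 with 2.5 mM glutathione. Pre-incubated with compound or vehicle on ice, then 20 µM PGH2 added. PGE2 measured by RP-HPLC as % of DMSO control, mean S.E., n = 3–4.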

[3] = Inhibition of His-tagged human recombinant cPLA2alpha expressed in baculovirus infected insect sf9 cells assessed as inhibition of arachidonic acid formation after 1 hr by RP-HPLC analysis
[4] = molecular target: T2, Polyunsaturated fatty acid lipoxygenase ALOX15 (Homo sapiens) (UniProt P16050); test: Inhibition of 15-lipoxygenase in A23187-stimulated human PMNL assessed as inhibition of 15-H(p)ETE formation preincubated 15 mins by RP-HPLC analysis
T2 sequence (whole entry): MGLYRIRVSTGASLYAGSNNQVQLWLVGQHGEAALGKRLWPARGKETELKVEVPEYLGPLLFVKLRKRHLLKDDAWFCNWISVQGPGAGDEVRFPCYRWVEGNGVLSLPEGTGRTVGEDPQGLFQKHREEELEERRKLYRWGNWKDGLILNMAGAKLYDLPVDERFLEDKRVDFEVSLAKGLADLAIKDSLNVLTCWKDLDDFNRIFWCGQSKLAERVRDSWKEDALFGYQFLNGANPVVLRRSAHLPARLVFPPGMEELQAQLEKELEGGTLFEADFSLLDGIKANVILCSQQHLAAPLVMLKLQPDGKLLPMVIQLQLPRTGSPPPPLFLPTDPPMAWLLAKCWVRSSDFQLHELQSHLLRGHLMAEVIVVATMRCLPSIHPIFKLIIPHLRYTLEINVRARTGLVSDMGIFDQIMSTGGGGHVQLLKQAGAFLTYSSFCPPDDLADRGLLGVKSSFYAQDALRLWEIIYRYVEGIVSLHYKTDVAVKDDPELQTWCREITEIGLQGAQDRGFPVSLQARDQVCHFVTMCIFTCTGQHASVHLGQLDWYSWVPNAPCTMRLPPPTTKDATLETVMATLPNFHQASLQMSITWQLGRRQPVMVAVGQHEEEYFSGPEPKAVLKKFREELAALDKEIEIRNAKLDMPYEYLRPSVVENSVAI

[5] = Cytotoxicity against mouse […] cells at 10 uM after 24 hrs by MTT assay
[6] = molecular target: T3, Prostaglandin G/H synthase 1 (Ovis aries) (UniProt P05979); test: Inhibition of ovine COX1 at 10 uM preincubated for 5 mins measured after 5 mins
T3 sequence (whole entry): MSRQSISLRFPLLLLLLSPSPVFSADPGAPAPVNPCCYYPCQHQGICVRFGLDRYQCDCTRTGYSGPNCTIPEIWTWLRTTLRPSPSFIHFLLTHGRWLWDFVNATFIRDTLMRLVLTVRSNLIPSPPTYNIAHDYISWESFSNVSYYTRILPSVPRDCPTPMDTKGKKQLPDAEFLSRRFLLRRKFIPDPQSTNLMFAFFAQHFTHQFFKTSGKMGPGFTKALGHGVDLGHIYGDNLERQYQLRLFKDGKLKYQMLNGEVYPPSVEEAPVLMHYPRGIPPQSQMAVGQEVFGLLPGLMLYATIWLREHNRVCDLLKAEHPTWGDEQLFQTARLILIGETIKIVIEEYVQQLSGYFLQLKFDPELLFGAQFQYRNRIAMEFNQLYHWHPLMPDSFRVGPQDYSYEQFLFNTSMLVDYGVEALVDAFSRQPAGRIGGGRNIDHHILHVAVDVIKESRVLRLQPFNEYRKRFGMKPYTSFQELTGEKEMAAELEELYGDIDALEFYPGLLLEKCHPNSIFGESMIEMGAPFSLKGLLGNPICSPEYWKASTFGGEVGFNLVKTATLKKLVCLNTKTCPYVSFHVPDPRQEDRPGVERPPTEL

[7] = molecular target: T4, Polyunsaturated fatty acid 5-lipoxygenase (Homo sapiens) (UniProt P09917); test: Inhibition of 5-lipoxygenase in A23187-stimulated human PMNL assessed as inhibition of 15-H(p)ETE formation preincubated 15 mins by RP-HPLC analysis
T4 sequence (whole entry): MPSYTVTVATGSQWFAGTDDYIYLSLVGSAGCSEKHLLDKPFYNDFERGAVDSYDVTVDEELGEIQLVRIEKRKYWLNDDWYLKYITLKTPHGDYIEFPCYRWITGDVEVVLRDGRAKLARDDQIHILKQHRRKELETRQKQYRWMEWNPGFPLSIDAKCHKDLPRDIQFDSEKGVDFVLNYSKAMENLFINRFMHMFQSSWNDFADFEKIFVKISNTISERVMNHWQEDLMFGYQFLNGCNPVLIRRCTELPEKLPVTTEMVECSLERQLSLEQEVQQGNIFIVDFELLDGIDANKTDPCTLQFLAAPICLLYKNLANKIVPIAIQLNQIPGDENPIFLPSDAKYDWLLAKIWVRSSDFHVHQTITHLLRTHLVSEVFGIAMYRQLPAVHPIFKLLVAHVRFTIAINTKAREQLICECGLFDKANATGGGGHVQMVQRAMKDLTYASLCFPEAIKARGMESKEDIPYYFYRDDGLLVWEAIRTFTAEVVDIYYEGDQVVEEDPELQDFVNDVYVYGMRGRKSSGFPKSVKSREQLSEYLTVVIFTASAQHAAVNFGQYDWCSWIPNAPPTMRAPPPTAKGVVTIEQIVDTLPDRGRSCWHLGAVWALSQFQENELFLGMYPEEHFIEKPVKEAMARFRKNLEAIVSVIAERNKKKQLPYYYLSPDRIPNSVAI

[8] = Cytotoxicity against human primary monocytes at 10 uM after 24 hrs by MTT assay; conditions: monocyte
[9] = molecular target: T5, Polyunsaturated fatty acid lipoxygenase ALOX12 (Homo sapiens) (UniProt P18054); test: Inhibition of 12-lipoxygenase in A23187-stimulated human platelets assessed as reduction of 12(S)-H(P)ETE formation preincubated 15 mins by RP-HPLC analysis
T5 sequence (whole entry): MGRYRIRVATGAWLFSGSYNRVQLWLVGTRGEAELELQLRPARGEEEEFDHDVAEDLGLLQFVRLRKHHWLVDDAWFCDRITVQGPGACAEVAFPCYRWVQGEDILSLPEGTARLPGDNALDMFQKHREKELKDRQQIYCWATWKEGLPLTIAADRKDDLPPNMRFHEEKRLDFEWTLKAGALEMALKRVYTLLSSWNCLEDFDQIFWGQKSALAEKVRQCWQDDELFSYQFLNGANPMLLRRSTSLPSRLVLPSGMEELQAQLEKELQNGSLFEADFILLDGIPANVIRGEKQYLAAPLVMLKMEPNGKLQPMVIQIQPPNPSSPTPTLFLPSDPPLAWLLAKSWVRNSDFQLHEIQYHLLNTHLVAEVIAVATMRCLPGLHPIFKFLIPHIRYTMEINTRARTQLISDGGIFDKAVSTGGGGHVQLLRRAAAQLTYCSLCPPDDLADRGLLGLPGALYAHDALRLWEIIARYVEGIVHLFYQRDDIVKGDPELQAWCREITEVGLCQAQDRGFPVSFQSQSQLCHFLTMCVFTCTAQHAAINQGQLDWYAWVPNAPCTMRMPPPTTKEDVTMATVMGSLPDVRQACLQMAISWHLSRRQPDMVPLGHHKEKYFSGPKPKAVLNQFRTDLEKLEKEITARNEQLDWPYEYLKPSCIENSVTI

[10] = molecular target: T6, Prostaglandin G/H synthase 2 (Homo sapiens) (UniProt P35354); test: Inhibition of human COX2 at 10 uM preincubated for 5 mins measured after 5 mins
T6 sequence (whole entry): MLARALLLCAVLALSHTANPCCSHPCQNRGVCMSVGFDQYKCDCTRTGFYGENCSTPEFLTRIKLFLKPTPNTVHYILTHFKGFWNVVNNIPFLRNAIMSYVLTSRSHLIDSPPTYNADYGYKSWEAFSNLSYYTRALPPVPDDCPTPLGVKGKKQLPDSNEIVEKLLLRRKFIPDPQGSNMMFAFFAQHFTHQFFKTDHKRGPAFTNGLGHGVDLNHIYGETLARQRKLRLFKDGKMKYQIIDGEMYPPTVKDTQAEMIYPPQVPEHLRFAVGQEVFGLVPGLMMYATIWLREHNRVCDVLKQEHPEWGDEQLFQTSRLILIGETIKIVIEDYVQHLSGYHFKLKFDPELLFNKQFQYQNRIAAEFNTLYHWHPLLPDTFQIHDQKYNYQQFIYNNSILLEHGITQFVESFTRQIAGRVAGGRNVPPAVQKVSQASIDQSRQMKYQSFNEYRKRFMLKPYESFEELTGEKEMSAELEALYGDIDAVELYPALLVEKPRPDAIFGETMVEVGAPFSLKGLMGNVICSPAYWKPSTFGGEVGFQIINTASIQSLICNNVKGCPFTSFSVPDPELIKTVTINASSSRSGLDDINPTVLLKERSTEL

[11] = tested on: A549; test: Antiinflammatory activity in human A549 cells assessed as inhibition of IL-1beta-induced mPGES1 expression at 1 uM treated 30 mins prior to IL-1beta challenge measured after 48 hrs by Western blot analysis relative to control; assay type: functional, cell-based; in short: as §1

SMILES: O=C1OC(O)C(c2ccc(C(=O)N3CCCCC3)cc2)=C1Br (stereo not drawn)
inhibition [1]: inactive

IC50 [2]: 5.6 µM
SMILES: O=C1OC(O)C(c2ccc(C(=O)NCc3ccccc3)cc2)=C1Br (stereo not drawn)
inhibition [1]: inactive

SMILES: O=C1OC(O)C(c2ccc(C(=O)N3CCCC3)cc2)=C1Br (stereo not drawn)
inhibition [1]: inactive

inhibition [4]: inactive
inhibition [6]: inactive
inhibition [7]: 22%
IC50 [2]: 0.9 µM
inhibition [9]: inactive
inhibition [10]: inactive
SMILES: O=C1OC(O)C(c2ccc(C(=O)Nc3ccccc3)cc2)=C1Br (stereo not drawn)
inhibition [3]: inactive
Activity [5]: Non-toxic
Activity [8]: Non-toxic
inhibition [1]: inactive

SMILES: O=C1OC(O)C(c2ccc(C(=O)N3CCOCC3)cc2)=C1Br (stereo not drawn)
inhibition [1]: inactive

SMILES: O=C1OC(O)C(c2cccc(C(=O)N3CCCCC3)c2)=C1Br (stereo not drawn)
inhibition [1]: inactive

SMILES: O=C1OC(O)C(c2cccc(C(=O)NCc3ccccc3)c2)=C1Br (stereo not drawn)
inhibition [1]: inactive

SMILES: O=C1OC(O)C(c2ccc(C(=O)N3CCNCC3)cc2)=C1Br (stereo not drawn)
inhibition [1]: inactive

IC50 [2]: > 10 µM
SMILES: O=C1OC(O)C(c2cc3ccccc3s2)=C1Br (stereo not drawn)

SMILES: C[C@@H]1C[C@H]2[C@@H]3CCC4=CC(=O)C=C[C@]4(C)[C@@]3(F)[C@@H](O)C[C@]2(C)[C@@]1(O)C(=O)CO
inhibition [11]: Active

SMILES: O=C1OC(O)C(c2cccc(C(=O)Nc3ccccc3)c2)=C1Br (stereo not drawn)
inhibition [1]: inactive

SMILES: O=C1OC(O)C(c2cccc(C(=O)N3CCOCC3)c2)=C1Br (stereo not drawn)
inhibition [1]: inactive

SMILES: O=C1OC(O)C(c2cccc(C(=O)N3CCCC3)c2)=C1Br (stereo not drawn)
inhibition [1]: inactive
